Assay results reported in publication PMC4241170 (ACS Chemical Biology, 2014).

Assays:
HSP70 = assay: ITC, HSP70 presaturated with PET-16, interaction with PES; assay type: binding, human; conditions: data not shown
[1] = test system: nucleotide-free HSP70 protein; assay: ITC, nucleotide-free HSP70; assay type: binding, human; conditions: compared with ADP-bound form; 42 °C
GRP75 = conditions: ref [5],[19]; cited from earlier work
GRP78 (BiP) = conditions: ref [5],[19]; cited from earlier work
HSP70 (aa 386-616) = HSP70 (aa 386-616) (Homo sapiens, UniProt P0DMV8); assay: ITC, C-terminal domain of HSP70; assay type: binding; conditions: Figure 2J
Outline: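 Recombinant HSP70 C-terminal fragment (aa 386–616) titrated against test compound by isothermal titration calorimetry. Kd reported as average and standard deviation of three independent experiments.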

DnaK (aa 389-607) = DnaK (aa 389-607) (Escherichia coli, UniProt P0A6Y8); assay: ITC, DnaK SBD; assay type: binding, E. coli; conditions: data not shown
mammalian tumor cells = assay: Viability of mammalian tumor cells; assay type: cell-based; conditions: TPP moiety alone, Figure 1C
Outline: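 Human A875 melanoma cells and nontransformed human IMR90 fibroblasts treated for 24 h alongside a DMSO vehicle control. Results are representative of four independent experiments.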

E. coli DH5α = assay: Growth of E. coli at elevated temperature; assay type: cell-based; conditions: 6 h at 43 °C, 30 μM in Figure 1E
Outline: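 E. coli DH5α grown with varying concentrations of test compound for 6 h at 43 °C, with a DMSO vehicle control; one comparison used 30 μM. Growth measured in four independent experiments, with s.d. error bars.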

DnaK (aa 389-607), sequence (P0A6Y8 389-607): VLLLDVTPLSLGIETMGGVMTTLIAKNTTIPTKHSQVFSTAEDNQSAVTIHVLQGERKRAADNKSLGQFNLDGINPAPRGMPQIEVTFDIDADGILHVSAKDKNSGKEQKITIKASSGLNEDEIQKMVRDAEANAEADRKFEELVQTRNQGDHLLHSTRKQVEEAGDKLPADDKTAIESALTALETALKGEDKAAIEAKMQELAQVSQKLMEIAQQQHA
HSP70 (aa 386-616), sequence (P0DMV8 386-616): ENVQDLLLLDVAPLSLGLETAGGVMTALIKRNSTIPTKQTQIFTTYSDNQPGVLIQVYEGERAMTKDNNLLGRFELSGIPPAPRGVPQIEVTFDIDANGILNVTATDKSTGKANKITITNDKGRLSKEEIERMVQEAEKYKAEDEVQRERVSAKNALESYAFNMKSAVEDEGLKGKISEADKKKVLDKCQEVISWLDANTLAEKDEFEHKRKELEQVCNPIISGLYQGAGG

Compound | interaction of HSP70 with PES after presaturation with PET-16 (HSP70) | interaction with nucleotide-free HSP70 (ITC) [1] | interaction with GRP75 (GRP75) | interaction with GRP78 (BiP) (GRP78 (BiP)) | binding to HSP70 SBD (ITC) (HSP70 (aa 386-616)) | binding to DnaK SBD (ITC) (DnaK (aa 389-607)) | effect on viability of mammalian tumor cells (mammalian tumor cells) | effect on growth of E. coli (E. coli DH5α)
NS(=O)(=O)C#Cc1ccccc1 [PES, 2-phenylethynesulfonamide] | impairs the interaction | comparable affinity | do not interact | do not interact | – | – | – | –
triphenylphosphine (TPP) bromide | – | – | – | – | does not bind | does not bind | little discernible effect | did not detect an effect
